Measurements pooled from the literature.
Lines come from different studies, so protocols differ.
Target: SRSF protein kinase 1 (SRPK1, Homo sapiens, UniProt Q96SB4)

SMILES | assay | conditions | endpoint | result
C#Cc1n[nH]c2c(-c3cn([C@@H](C)c4ccccn4)c(=O)[nH]c3=O)cc(F)cc12 | enzyme activity, inhibitor | 0.1 µM | inhibition | 3.3%
Cn1cc(-c2cc(F)cc(N3CCn4c(cc5c4CCCC5)C3=O)c2CO)cc(Nc2ccc(N3CCN(C4COC4)CC3)cn2)c1=O | enzyme activity, inhibitor | 0.1 µM | inhibition | 14%
O=c1[nH]c2ccccc2n1C1CCN(Cc2ccc(-c3[nH]c4cc5ncnc5cc4nc3-c3ccccc3)cc2)CC1 | cell-free assay | 0.5 µM | remaining signal | 106%
Cn1cc(-c2cccc(N3CCc4c(sc5c4CC(C)(C)C5)C3=O)c2CO)cc(Nc2ccncn2)c1=O | enzyme activity, inhibitor | 1 µM | inhibition | 5%
COc1ncccc1-c1cnn2ccc(N3CCN(C(=O)OC(C)C)CC3)nc12 | binding, competition with immobilised ligand | 1 µM | remaining binding | 19%
Cc1nn(C)cc1-c1nc2c(N3CCN(Cc4ccc(Cl)cc4)CC3)c(Cl)cnc2[nH]1 | binding, competition with immobilised ligand | 1 µM | remaining binding | 7.8%
COc1cc(Nc2ncc(F)c(Nc3ccc4c(n3)NC(=O)C(C)(C)O4)n2)cc(OC)c1OC | binding | 10 µM | inhibition | 87%
Cn1cncc1[C@](O)(COc1ccc(C#N)cc1-c1ccc(OC(F)(F)F)cc1)c1ccc(C#N)cc1 | cell-free assay, competition with immobilised ligand | 1 µM | remaining binding | 70%
CC(C)(C)c1cc(C=C(C#N)C#N)cc(Br)c1O | enzyme activity, inhibitor | 0.5 µM | remaining activity | 101%
C#Cc1n[nH]c2c(-c3cn([C@@H](C)c4ccccc4)c(=O)[nH]c3=O)cc(F)cc12 | enzyme activity, inhibitor | 0.1 µM | inhibition | 3.1%
